WT yeast gro inh = growth inhibition of WT yeast, mitochondrial fusion screen; AID 1362; 190,000 compounds, 2.1% hits; mitochondrial fusion phenotypic screen, WT strain; inhibition, % at 10 µM; in the data active means inhibition above about 58%; tested in S. cerevisiae
14-3-3 Bad PPI = disrupts binding of bovine 14-3-3 zeta to phospho-Bad peptide | P63103 | inhibition, % at 21.7 µM | 220,000 compounds, 0.71% hits | TR-FRET 14-3-3zeta/Dy647-pBad peptide displacement, 1 h;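 active means inhibition above about 70%, limit read from the data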;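 further: 0% = full 14-3-3 plus peptide FRET controls and 100% = background without 14-3-3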
RBBP9 inh = human RBBP9 hydrolase inhibition; AID 1515; recombinant RBBP9, FP-Rh probe fluorescence polarization; 220,000 compounds, 0.2% hits; O75884; inhibition, % at 7.94 µM;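 active means inhibition above the campaign mean of all tested compounds plus 3 SD, cut at about 14% in these data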;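 further: plate controls were DMSO wells with RBBP9 for no effect and wells lacking RBBP9 protein for full effect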
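Test system – recombinant human RBBP9 · Input – RBBP9 2.5 µM in dispensing solution, pre-mixing · Medium – Tris buffer pH 8.0, NaCl, Pluronic · Schedule – preincubation 30 min plus labeling 45 min at 25 °C · Measured by – fluorescence polarization · Measure – % inhibition · Controls – DMSO and no-protein wells · Replicates – one well per compound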
ROMK mod = human ROMK K+ channel modulation, primary screen. AID 1918. Tet-inducible ROMK, thallium flux fluorescence; actives lie on both sides. B-score at 10 µM. 130,000 compounds, 2% hits;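 active means signal ratio slope over the read window, or its plate-corrected B-score, at least 3 SD from the plate mean, either direction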;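 further: B-score of the F/F0 ratio slope over 7 to 12 s after thallium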
Target sequence (P48048 whole entry, looked up): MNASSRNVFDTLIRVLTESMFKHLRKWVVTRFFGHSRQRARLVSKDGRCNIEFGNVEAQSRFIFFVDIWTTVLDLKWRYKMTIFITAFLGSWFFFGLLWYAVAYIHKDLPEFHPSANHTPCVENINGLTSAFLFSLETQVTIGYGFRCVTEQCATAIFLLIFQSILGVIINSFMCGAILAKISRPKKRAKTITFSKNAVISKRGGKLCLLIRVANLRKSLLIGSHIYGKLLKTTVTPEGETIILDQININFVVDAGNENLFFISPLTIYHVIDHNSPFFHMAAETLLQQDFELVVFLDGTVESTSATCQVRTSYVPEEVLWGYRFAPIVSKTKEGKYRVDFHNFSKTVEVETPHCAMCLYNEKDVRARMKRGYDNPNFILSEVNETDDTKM
NCF1 inh = inhibitors of human p47phox binding; P14598; p47phox/p22phox peptide binding, fluorescence polarization, 2 h; inhibition, % at 24.7 µM; 220,000 compounds, 0.53% hits;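 active means inhibition above about 30%, limit read from the data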;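 further: 0% = p47phox with labelled peptide and 100% = labelled peptide alone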
KCC2 mod = modulators of human KCC2 chloride dependent transport; Q9H2X9; KCC2 cells, thallium flux FluoZin-2 fluorescence; B-score of Tl+ flux slope (higher = more flux/activation; lower = inhibition) at 10 µM; 190,000 compounds, 2.2% hits;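 active means thallium flux slope and its plate-corrected score both differing from the plate sample mean at a set confidence after two filtering rounds, in either direction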;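 further: slope of fluorescence scaled to starting intensity during 10 to 20 s after thallium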
* hit, by the source's call; nt = not tested or not shown; [ ] = remark or other dose. An excerpt weighted towards active compounds, which were near 5.8% of everything screened.

SMILES	WT yeast gro inh	14-3-3 Bad PPI	RBBP9 inh	ROMK mod	NCF1 inh	KCC2 mod
O=C(Cn1nc(Cc2ccncc2)c2ccccc2c1=O)N1CCc2ccccc2C1	5.7	-0.1	4.2	nt	-9.1	-3.68*
C=CCc1cccc2cc(C(=O)Nc3cccc(C(=O)O)c3)c(=O)oc12	nt	-2.0	7.0	nt	-7.0	-0.773
COc1ccc(-c2csc(NC(=O)C3COc4ccccc4O3)n2)cc1OC (stereo unspecified)	64.9*	4.6	12.2	nt	-14.3	-1.4
Cc1cc(C)n2nc(SCCCC(=O)c3ccc(F)cc3)nc2n1	-23.1	-5.4	-7.3	-0.525	-4.5	-1.07
O=C(Nc1cc2cccc([N+](=O)[O-])c2oc1=O)c1cccs1	-7.5	4.6	-5.1	-0.423	-22.6	0.108
Cc1cc(C)n(CC(O)Cn2c3ccccc3c3ccccc32)c(=O)n1 (stereo unspecified)	6.8	-16.9	-5.6	0.031	-15.8	nt
COc1ccc(NC(=O)N2c3ccccc3CC2C)cc1OC (stereo unspecified)	95.1*	3.4	-4.6	nt	2.2	0.701
CCOC(=O)N=Nc1c2ccccc2c2nc3no[nH]c3nc12	95.8*	-4.0	2.1	1.62	3.1	3.53
CC(C)c1ccc2[nH]c(O)c(N=NC(=O)c3cccc(S(=O)(=O)Nc4ccccc4Cl)c3)c2c1	0.4	4.7	-6.9	0.51	-5.9	0.137
CCCCn1c(N)c(N(CCOC)C(=O)COc2ccc(Cl)cc2)c(=O)[nH]c1=O	-6.2	-16.6	-0.4	0.299	-13.8	-0.288
COc1ccc(C2C3=C(CC(C)(C)CC3=O)Oc3ncn(Cc4ccccc4)c(=N)c32)cc1 (stereo unspecified)	97.2*	-7.2	-6.0	-0.5	0.1	nt
Cc1[nH]c2ccccc2c1C(=O)COC(=O)c1c(-c2ccccc2Cl)noc1C	86.5*	-11.2	-13.1	-0.07	-4.7	0.0233
O=C(NCCN1CCOCC1)c1ccc2c(c1)N(Cc1cccc(F)c1)C(=O)c1ccccc1S2	0.4	67.7	-13.4	0.468	-21.9	-1.32
NS(=O)(=O)c1ccc(CCNC(=O)C2CCC(Cn3c(=S)[nH]c4ccccc4c3=O)CC2)cc1 (stereo unspecified)	-2.6	9.1	-6.9	0.113	-11.7	0.83
COc1ccc(/C=N/Nc2ccc(C(=O)O)cc2)cc1Br	-1.6	-14.2	1.9	-0.078	-12.0	-0.501
Cc1[nH]n(-c2ccccc2)c(=S)c1C=Nc1cccc([N+](=O)[O-])c1	9.8	-15.8	-9.5	1.28	89.0*	nt
CCC(C(=O)Nc1ccc(OC)c(Cl)c1)c1ccccc1 (stereo unspecified)	59.0*	5.1	-8.9	0.262	7.9	0.0148
O=C(Nc1cccc(C(F)(F)F)c1)c1cccnc1N1CCN(c2ccccc2)CC1	21.5	87.5*[fluorescence artefact?]	-2.5	nt	-1.1	-1.38
CCN1CCN(C(c2nnnn2Cc2ccc3c(c2)OCO3)C(C)C)CC1 (stereo unspecified)	-3.0	16.8	-4.3	nt	-2.8	-1.74
O=C1Nc2ccc(Cl)cc2C12Nc1ccccc1-c1nnc(SCc3ccccc3F)nc1O2 (stereo unspecified)	69.1*	5.5	-0.7	-2.11	-45.0	-1.61
N#Cc1cccc(C(c2nnnn2Cc2ccccc2)N2CCCC2)c1 (stereo unspecified)	19.1	48.5	-5.3	nt	-5.9	0.11
CCOc1ccccc1N1CCN(C(=O)Nc2ccc(Cl)c(Cl)c2)CC1	68.1*	10.9	-1.9	nt	1.7	nt
COc1ccc(-c2c(C(F)(F)F)nn(C)c2NC(C)=O)cc1	nt	4.8	4.1	-0.595	2.6	0.454
O=C(O)c1cc(N2C(=O)C3C4C=CC(C4)C3C2=O)ccc1N1CCOCC1 (stereo unspecified)	13.9	6.8	-10.6	0.175	6.8	0.0374
O=C(c1ccc2c(c1)OCO2)N(Cc1ccco1)C1(C(=O)NC2CCCCC2)CCCCC1	58.7*	13.8	-12.7	-2.37	2.4	-0.787
SMILES	WT yeast gro inh	14-3-3 Bad PPI	RBBP9 inh	ROMK mod	NCF1 inh	KCC2 mod
CC1CCC2(CC1)NC(=O)N(Cc1cccc(C(F)(F)F)c1)C2=O (stereo unspecified)	6.2	-0.9	-6.1	0.268	-5.7	0.534
CCOC(=O)c1sc(NC(=O)Nc2ccc(Cl)cc2)cc1C	84.6*	10.8	8.8	nt	-52.6	-0.528
COc1ccc(N/C=C2\CCOC2=O)cc1	-9.8	-4.3	-17.4	0.0469	0.4	0.0761
O=C(CSc1nnc2ccccn12)Nc1ccc2c(c1)OCCO2	0.8	4.0	-10.5	0.157	-8.1	0.65
Cc1ccc(C)c(N2CCN(C(=O)CCNC(=O)Cn3ccc4ccccc4c3=O)CC2)c1	13.4	-11.9	2.2	-0.0011	-7.3	nt
COc1ccc(C(=O)CC(=O)C(=O)NCCc2cccc(C)c2)cc1	14.3	-1.5	-2.2	-0.812	-10.6	8.33*
N#Cc1ccc(C(c2nnnn2Cc2ccccc2)N2CCCC2)cc1 (stereo unspecified)	10.0	70.0*	-5.3	nt	-14.9	-0.422
